Several values for one entry are separate records, joined by “and”; a condition that tells them apart may be missing. Identical values can stand only once. Out of some 330,000 compounds screened, about 2,400 (0.73%) were called active. This is one part of a sample in which actives are shown more often than they occur. A number with no mark means an inactive call. The calls were made as follows: active = inhibition of at least 40% at 20 µM; inactive = the rest.

For the assay, the target named is Apoptotic protease-activating factor 1 (Homo sapiens) (UniProt O14727). Nature of the assay: inhibitors of human Apaf-1 apoptosome, primary screen, biochemical, DEVD-Rh110 fluorescence, uHTS (AID 489030).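 Also: plate controls were DMSO wells for no effect and DEVD-CHO caspase inhibitor wells for full effect.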 Conditions: reconstituted apoptosome caspase-3 activity, at 20 µM, stronger effect = higher value. An outline of the steps: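 Material: reconstituted apoptosome with Apaf-1, cytochrome c, caspase-9, procaspase-3, dATP; medium: pH 7.5 Hepes buffer with CHAPS, BSA, DTT; also added: cytochrome c and DEVD-Rh110 substrate; timing: 30 min plus 50 min, RT; signal: Rh110 fluorescence intensity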
Chain of Apoptotic protease-activating factor 1 (Homo sapiens) (O14727 whole entry, looked up): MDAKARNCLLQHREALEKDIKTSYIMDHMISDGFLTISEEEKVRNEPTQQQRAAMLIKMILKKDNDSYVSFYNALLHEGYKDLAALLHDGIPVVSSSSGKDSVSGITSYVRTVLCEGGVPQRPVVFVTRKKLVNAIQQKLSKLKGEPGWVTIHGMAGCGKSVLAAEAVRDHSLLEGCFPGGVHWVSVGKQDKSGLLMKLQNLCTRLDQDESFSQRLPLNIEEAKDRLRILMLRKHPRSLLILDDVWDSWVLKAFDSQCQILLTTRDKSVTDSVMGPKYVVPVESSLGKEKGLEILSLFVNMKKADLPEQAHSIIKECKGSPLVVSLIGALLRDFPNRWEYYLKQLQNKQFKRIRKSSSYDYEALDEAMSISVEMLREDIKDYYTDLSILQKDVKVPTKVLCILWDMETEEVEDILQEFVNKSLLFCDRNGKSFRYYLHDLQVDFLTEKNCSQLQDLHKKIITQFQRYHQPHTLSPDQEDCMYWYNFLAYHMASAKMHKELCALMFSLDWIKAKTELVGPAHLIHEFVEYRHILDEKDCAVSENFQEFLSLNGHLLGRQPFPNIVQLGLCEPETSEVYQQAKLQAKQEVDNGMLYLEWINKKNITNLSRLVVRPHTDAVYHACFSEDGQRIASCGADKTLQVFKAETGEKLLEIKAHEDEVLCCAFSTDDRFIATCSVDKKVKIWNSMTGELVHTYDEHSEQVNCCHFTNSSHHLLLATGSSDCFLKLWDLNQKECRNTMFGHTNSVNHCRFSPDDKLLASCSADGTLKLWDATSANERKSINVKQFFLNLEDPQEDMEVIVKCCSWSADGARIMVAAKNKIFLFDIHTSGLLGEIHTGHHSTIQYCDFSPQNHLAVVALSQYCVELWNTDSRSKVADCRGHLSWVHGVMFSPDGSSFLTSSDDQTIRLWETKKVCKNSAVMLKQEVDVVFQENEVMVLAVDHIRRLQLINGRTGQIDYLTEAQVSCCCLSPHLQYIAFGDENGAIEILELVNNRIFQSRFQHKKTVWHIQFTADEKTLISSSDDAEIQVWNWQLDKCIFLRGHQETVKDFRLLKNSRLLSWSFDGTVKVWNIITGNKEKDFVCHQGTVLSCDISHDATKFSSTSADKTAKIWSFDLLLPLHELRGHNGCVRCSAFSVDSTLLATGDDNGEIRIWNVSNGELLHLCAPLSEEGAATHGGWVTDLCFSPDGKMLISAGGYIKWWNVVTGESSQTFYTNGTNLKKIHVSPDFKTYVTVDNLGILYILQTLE
With `C#CCOCCOCCOCCNc1nc(N2CCN(C(=O)CCCCCCCCCCNC(=O)Cn3cc(CCCCCN)nn3)CC2)nc(N2CCN(C(=O)CCCCCCCCCCNC(=O)[C@H](CO)n3cc(CCCSC)nn3)CC2)n1`, the inhibition was 60.7% (active).

On to `O=C(Nc1cccc(Cl)c1Cl)c1ccccc1NC(=O)C1CC=CCC1C(=O)O` (stereo not given), for which the inhibition was -3.06%.

With `COC(=O)c1ccccc1NC(=O)CN(Cc1ccccc1)S(C)(=O)=O`, the inhibition was -17.6%.

As to `CCN(CC)CCn1c(N)c(S(=O)(=O)c2ccccc2)c2nc3ccccc3nc21`, the inhibition is 12%.

For `O=C1COc2ccc(S(=O)(=O)Nc3ccc(OC(F)(F)F)cc3)cc2N1`, the inhibition was 11.8%.

With `COCCNC(=O)c1snc2ccc(Cl)cc12`, the inhibition is -26%.

For the molecule `O=S1(=O)CCC(NC(=S)SCc2ccccc2Br)C1` (stereo not given), the inhibition was 8.21%.

On to `CCc1nc(C)cn1S(=O)(=O)c1cc([N+](=O)[O-])ccc1Cl`, for which the inhibition is 2.1%.

For the molecule `COc1ccccc1CN1CCNC(=O)C1CC(=O)N(C)CC1CCOCC1` (stereo not given), the inhibition is 4.54%.

In the case of `c1ccc(CSc2nnc(-c3ccco3)c(-c3ccco3)n2)cc1`, the inhibition is 49.6% (active).

As for `CC1CCc2[nH]c3ccc(C(=O)N(C)CC(=O)Nc4cccc(F)c4)cc3c2C1` (stereo not given), the inhibition is 20.4%.

In the case of `O=c1cc(N2CCCCC2)c(-c2ccccc2)nn1Cc1cccc(F)c1`, the inhibition was 44% (active).

As to `CC(C)Cc1nnc(NC(=O)CCNC(=O)c2ccccc2Cl)s1`, the inhibition is 12%.

Take `C=CCn1c(P(C)(=O)O)nc2ccccc21`: the inhibition is 5.81% and -0.524%.

Consider `Cc1cc(C)cc(OCC(=O)Nc2ccc(N3CCOCC3)cc2N2CCOCC2)c1`, for which the inhibition was 21.9%.

Turning to `Cc1nn(C)c(C)c1CN(C(=O)CCc1nnc(Cc2c[nH]c3ccccc23)o1)C(C)C`, the inhibition is -6.13%.

For `Cc1ccc(-c2nc(-c3cccnc3)sc2CC(=O)Nc2ccc(C)c(Cl)c2)cc1`, the inhibition is 19%.

For the molecule `CCCN=C1N(C)C[C@@H]2[C@@H]3C(=O)N(Cc4ccccc4)C(=O)[C@@H]3[C@](C)(C(=O)OC)N12`, the inhibition was 11.4%.

For the molecule `CC1CC(C)(C)NC(=S)N1CCC(=O)N1CCN(Cc2ccccc2)CC1` (stereo not given), the inhibition was -1.32%.

In the case of `CC(C)(C)NC(=O)CN(C(=O)c1csnn1)c1ccccc1-c1ccccc1`, the inhibition was -0.459%.

As for `C=CCC[C@H](Cc1ccc(F)cc1)C(=O)OC[C@@H](Cc1c[nH]c2ccccc12)NC(=O)[C@H](CC=C)CC(=O)N[C@H](CO)Cc1ccccc1`, the inhibition is 1.18%.

As to `Cc1[nH][nH]c(=O)c1C(c1ccc(-c2ccc(Cl)cc2)o1)c1c(C)[nH][nH]c1=O`, the inhibition was 85.8% (active).

`CCCCN(CC)CCNC(=O)c1[nH]c(C)c(C(C)=O)c1C`: the inhibition was 2.1%.

In the case of `O=c1nc(N/N=C/c2ccco2)cn[nH]1`, the inhibition is 2.62%.

For the molecule `CCC(=O)Nc1c(S(=O)(=O)c2ccccc2)c2nc3ccccc3nc2n1Cc1ccccc1`, the inhibition is 49.2% (active).

On to `O=C(Nc1ccc(N2CCOCC2)cc1)c1ccc(-c2ccccc2[N+](=O)[O-])o1`, for which the inhibition is 2.89%.

As to `CCCCCCCCCCOC(=O)Cn1c(COc2ccc(C)cc2)[n+](C)c2ccccc21`, the inhibition was 77.7% (active).

Take `O=Cc1c(Cl)cccc1Cl`: the inhibition was -4.79%.

For the molecule `Oc1ccc(N=Cc2sc3ccccc3c2Cl)cc1`, the inhibition is 64.8% (active).

As for `CN(C)CCOc1ccc(Cl)cc1C(C)(C)C`, the inhibition is 4.15%.

For the molecule `CCCNC(=O)OC[C@H]1O[C@H](CCO/N=C/[C@@H](NS(=O)(=O)c2ccc(C)cc2)[C@H](C)/C=C/CC(=O)OC)C=C[C@@H]1Oc1ccc(OC)cc1`, the inhibition is 9.15%.

On to `Cc1ccc(S(=O)(=O)N2CCN(c3ccccc3)CC2)cc1C`, for which the inhibition is 14.9%.

For the molecule `CC(=O)OCC(COC(C)=O)OC(C)=O`, the inhibition is 6.7%.

As for `COc1ccc(NC(=O)CN(C)S(=O)(=O)c2ccccc2)cc1OC`, the inhibition is -3.33%.

Take `Cc1ccc(NC(=O)CN(C)C(=O)Cn2nnc(-c3ccccc3)n2)cc1`: the inhibition is 8.51%.

In the case of `COc1ccccc1C(=O)N1C(CC(=O)Nc2ccccc2C)C(=O)NC2CCCCC21` (stereo not given), the inhibition is -7.88%.

With `COc1ccc(NS(=O)(=O)c2cccc3nsnc23)cc1Cl`, the inhibition is -0.325%.

As to `Cc1ccc(S(=O)(=O)N2CCN(C(=O)Cn3c(=O)cnc4ccccc43)CC2)c(C)c1`, the inhibition was -0.646%.

In the case of `CNC(=O)NC(=O)CSc1nnc(-c2ccc(F)cc2)n1CC1CCCO1` (stereo not given), the inhibition was -8.1%.

`C#CCOCCOCCOCCNc1nc(N2CCN(C(=O)[C@H](CCCN=C(N)N)n3cc(C(N)[C@@H](C)CC)nn3)CC2)nc(N2CCN(C(=O)[C@H](CO)n3cc([C@@H](N)C(C)C)nn3)CC2)n1` (stereo not given in full): the inhibition was 1.97%.

As for `CC(C)n1cnc2c(NCc3ccccc3)cc(OCC3CCN(C)CC3)cc21`, the inhibition was 96.4% (active).

Consider `Cc1ccsc1/C=N/n1c(=S)[nH]nc(C)c1=O`, for which the inhibition is 2.31%.

For `C[C@@H](CN1CCC[C@H]1CN1C(N)=NC[C@@H]1Cc1ccccc1)N1C[C@@H](Cc2ccccc2)N(CCCC2CCCC2)C1=N`, the inhibition was 70.9% (active).

In the case of `O=C(Nc1cccc(-c2cccc(Cl)c2)c1)C1CCN(C2CCC2)CC1`, the inhibition was 25.3%.

Regarding `CCCC[C@@H]1CN=C(N)N1CCCC`, the inhibition was 8.23%.

In the case of `Cc1ccc(C)c(Cn2cnc3c(oc4ccccc43)c2=O)c1`, the inhibition is -9.64%.

As for `O=C1NNC(c2ccccc2)=N/C1=C\c1ccc(Cl)cc1`, the inhibition is 50.6% (active).

Consider `CS(=O)(=O)N(CC(=O)N1CCN(c2ccc(F)cc2)CC1)C1CCCCC1`, for which the inhibition was -2.79%.

Regarding `CCN(CC)S(=O)(=O)c1cc([N+](=O)[O-])ccc1NNC(=O)Nc1ccccc1`, the inhibition was 7.25%.

For `Cc1ccc2c(c1)C1CN(C)CCC1N2C(=S)Nc1ccc(OC(F)F)cc1` (stereo not given), the inhibition is -7.03%.

With `CCCCn1c(N)c(N(CC(C)C)C(=O)c2cccc(S(=O)(=O)N3CCN(C(C)=O)CC3)c2)c(=O)[nH]c1=O`, the inhibition was 6.93%.

In the case of `CC[C@@H](C)[C@@H](C(=O)N1CCN(C(=O)OC(C)(C)C)CC1)n1cc(CCC(=O)O)nn1`, the inhibition was -7.69%.

`CC(C)N(C(=O)[C@H]1C[C@H](CC(=O)NC(C)(C)C)C(=O)N2CCc3c([nH]c4ccc(Cl)cc34)[C@]12C)C(C)C`: the inhibition is 29.3%.

As for `c1ccc(C2CNCc3c2ccc2ccccc32)cc1` (stereo not given), the inhibition is 13.6%.

As for `COc1ccc(S(=O)(=O)NCCCc2ccccc2)cc1`, the inhibition is -8.3%.

As for `CC(C)n1cnc2c(NCc3ccccc3)cc(N[C@@H](CO)Cc3ccccc3)cc21`, the inhibition was 94.5% (active).

For `Cc1cc(C)n(-c2nc(SCC(=O)N3CCCC3)c3c4c(sc3n2)CCCC4)n1`, the inhibition was 43.6% (active).

On to `c1ccc2c(CCN3CCNC[C@H]3Cc3cccc4ccccc34)cccc2c1`, for which the inhibition is 67% (active).

Regarding `CCC(=O)Nc1ccc(Nc2nc(Cl)nc(Nc3ccc(NC(=O)CC)cc3)n2)cc1`, the inhibition is -8.45%.

For the molecule `O=C(O)c1cc(Cl)c(Cl)cc1C(=O)Nc1cccc2ncccc12`, the inhibition is 80.4% (active).

For the molecule `CCc1ccc(CN(C)C(=O)CCc2nnc(-c3ccc(-c4ccccc4)cc3)o2)nc1`, the inhibition is 12.9%.

`O=C(CCCN1CCc2[nH]c3ccc(F)cc3c2C1)c1ccc(F)cc1`: the inhibition is 65% (active).

In the case of `Cc1ccc(NC(=O)c2oc3ccccc3c2C)c([N+](=O)[O-])c1`, the inhibition is 4.97%.

Turning to `CC(=O)c1c(C)[nH]c(C(=O)OCC(=O)NCCC(C)C)c1C`, the inhibition was -7.2%.

`COC1=C(N2CCOCC2)C(=O)c2ccccc2C1=O`: the inhibition was 65.8% (active).

In the case of `COc1ccc(/C=N/Nc2cc(N3CCOCC3)nc(C)n2)c(OC)c1`, the inhibition is 0.02%.

Regarding `Cc1ccsc1/C=N/NC(=O)Cc1cc(=O)[nH][nH]1`, the inhibition was 58.3% (active).

On to `COc1ccc(S(=O)(=O)N(C)C[C@@H]2Oc3ccc(NS(=O)(=O)c4cn(C)cn4)cc3C(=O)N([C@@H](C)CO)C[C@@H]2C)cc1`, for which the inhibition is 5.38%.

For `C#CCOCCOCCOCCNc1nc(N2CCN(C(=O)Cn3cc(CCCCN)nn3)CC2)nc(N2CCN(C(=O)[C@H](CCCCN)n3cc(CCC(=O)O)nn3)CC2)n1`, the inhibition is 2.29%.

Consider `ON=C1/C(=N\O)CC2(C/C1=N/O)OCCO2`, for which the inhibition was -16%.

Consider `C#CCOCCOCCOCCNc1nc(N2CCN(C(=O)[C@H](C(C)C)n3cc(CCO)nn3)CC2)nc(N2CCN(C(=O)[C@H]([C@@H](C)CC)n3cc(CCCN=C(N)N)nn3)CC2)n1`, for which the inhibition is 0.78%.

Turning to `CC[N+](C)(CC)CCC[n+]1c(-c2ccccc2)c2cc(N)ccc2c2ccc(N)cc21`, the inhibition was 98.2% (active).

Turning to `Cc1ccc(/C=C(\C#N)C(=O)Nc2cccc3ncccc23)o1`, the inhibition was -6.14%.

`CCC(CO)Oc1cc(NC(=O)c2cccc3ccccc23)c2ncn(C(C)C)c2c1` (stereo not given): the inhibition is 29.6%.

As to `COc1ccc(N2CCN(c3ccc([N+](=O)[O-])nc3)CC2)cc1`, the inhibition was -5.77%.

Turning to `CCOC(=O)N1CCC(NC(=O)CCc2cn(C)c3ccccc23)CC1`, the inhibition is 0.184%.

As to `COc1ccc(C(CNC(=O)c2cc3c(s2)CCCC3)N2CCOCC2)cc1` (stereo not given), the inhibition was 33.5%.

For the molecule `COc1ccc(S(=O)(=O)N(C)C)cc1NC(=O)CSc1ncccn1`, the inhibition was -1.98%.

With `CN(CC(=O)Nc1ccccc1Cl)C(=O)c1ccccc1SCC(=O)N1CCCC1`, the inhibition was -3.37%.

As to `COCC(C)OC(=O)c1c(N)n(CCCN2CCOCC2)c2nc3ccccc3nc12` (stereo not given), the inhibition was 50.9% (active).

For `CCCCOc1ccc(NC(=O)CSCC(=O)OCC)cc1`, the inhibition is -4.3%.

`Cc1c(NS(=O)(=O)c2cc(C(=O)NCCc3ccc(F)cc3)cc(Cl)c2Cl)c(=O)n(-c2ccccc2)n1C`: the inhibition is 16%.

On to `CCN(CC(=O)NCc1cccs1)C(=O)c1ccccc1F`, for which the inhibition is -6.38%.

In the case of `C=CCOc1c(Br)cc(/C=N\n2nnnc2N)cc1OC`, the inhibition is 2.56%.

With `Cc1ccc(S(=O)(=O)C(C#N)c2nc3ccccc3nc2N2CCCC2)cc1C` (stereo not given), the inhibition was 60% (active).

For the molecule `O=C(c1ccc(Br)o1)N1CCN(CCOc2ccccc2)CC1`, the inhibition was 5.93%.

For `COc1ccc(/C=C/c2c(-c3cccc(C)c3)oc3ccc(-c4ccc5c(c4)OCO5)cc23)cc1`, the inhibition was -2.24%.

As to `CCN(CC(=O)NCc1cccs1)C(=O)c1ccc(OC)c(S(=O)(=O)N2CCOCC2)c1`, the inhibition is 5.14%.

Consider `CCOC(=O)c1ccc2c(c1)nc(SCC(=O)NC(C)C)n2CC`, for which the inhibition is -14.5%.

Consider `CCOC(=O)N1CCC(=NNC(N)=O)CC1`, for which the inhibition was 1.89%.

Consider `O=C(CC1N=C2c3ccccc3N=C(SCc3ccccc3Cl)N2C1=O)NCc1ccco1` (stereo not given), for which the inhibition is 21.1%.

On to `CN1CCN(/N=C2/C(=O)Nc3ccc([N+](=O)[O-])cc32)CC1`, for which the inhibition is -6.13%.

`COC(=O)c1ccc(N2CCOCC2)c(NC(=O)c2ccc(Br)o2)c1`: the inhibition is -17.7%.

On to `NS(=O)(=O)c1ccc(N2C(=O)C3C4CC(C(Br)C4Br)C3C2=O)cc1` (stereo not given), for which the inhibition was 4.73%.

As for `O=C(COc1ccc(S(=O)(=O)NCCc2ccccc2)cc1)N1CCCC1`, the inhibition is -10.1%.

In general, inhibition refers to the relative decrease from the control value, in per cent.

For the origin of these results see PubChem BioAssay AID489030 (Sanford-Burnham Center for Chemical Genomics, 2010).
